Laboratory results published in publication PMC4443790 (Neuron, 2015).
Entries after “also recorded” stand apart in the source; their conditions may differ. Values belong to the compound of their own block, whether it stands above or below them.

Legend:
rats [1] = assay: Fluoro-Jade C staining of rat brain; assay type: in vivo
rats [2] = assay: Behavioral convulsions, modified Racine scale; assay type: in vivo; conditions: rat
[3] = test system: NMDAR currents in hippocampal CA1 pyramidal cells; assay: Whole-cell recordings of NMDA-evoked currents/responses in CA1 pyramidal cells; set-up: species or system rat; conditions: for effect on NMDA-evoked currents when added alone / effect on NMDAR currents in the presence of 3 μM DHPG: 5PAM523 20 μM, VU0409551 10 μM
[4] = Biotransformation in rat hepatocytes; assay type: in vitro ADME; conditions: multiple oxidative pathways
α2A adrenergic receptors = target: T1, α2A adrenergic receptors (Homo sapiens, UniProt P08913); assay: Radioligand competition binding assay; conditions: read-out: IC50 at α2A adrenergic receptors
T1 sequence (P08913 1-465): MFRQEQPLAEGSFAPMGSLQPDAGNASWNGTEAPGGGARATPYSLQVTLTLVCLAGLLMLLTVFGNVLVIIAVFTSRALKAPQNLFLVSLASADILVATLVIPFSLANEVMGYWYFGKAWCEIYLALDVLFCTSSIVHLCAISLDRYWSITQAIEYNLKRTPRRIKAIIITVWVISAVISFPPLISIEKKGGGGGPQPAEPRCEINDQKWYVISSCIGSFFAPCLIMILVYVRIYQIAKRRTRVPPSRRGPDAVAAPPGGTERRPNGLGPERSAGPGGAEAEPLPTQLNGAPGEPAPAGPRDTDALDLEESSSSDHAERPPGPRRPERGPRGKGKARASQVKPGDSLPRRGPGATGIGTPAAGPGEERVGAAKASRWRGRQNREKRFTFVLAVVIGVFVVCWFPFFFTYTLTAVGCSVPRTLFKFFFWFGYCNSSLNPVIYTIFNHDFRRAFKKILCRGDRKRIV

[5] = test system: 66 other receptors and ion channels; assay: Radioligand competition binding panel; conditions: 10 μM
[6] = target: mGlu5 in rat cortical astrocytes (Rattus norvegicus, UniProt P31424); assay: Glutamate-induced calcium mobilization in cultured rat cortical astrocytes; assay type: cell-based
Sequence of mGlu5 in rat cortical astrocytes (P31424 21-1203): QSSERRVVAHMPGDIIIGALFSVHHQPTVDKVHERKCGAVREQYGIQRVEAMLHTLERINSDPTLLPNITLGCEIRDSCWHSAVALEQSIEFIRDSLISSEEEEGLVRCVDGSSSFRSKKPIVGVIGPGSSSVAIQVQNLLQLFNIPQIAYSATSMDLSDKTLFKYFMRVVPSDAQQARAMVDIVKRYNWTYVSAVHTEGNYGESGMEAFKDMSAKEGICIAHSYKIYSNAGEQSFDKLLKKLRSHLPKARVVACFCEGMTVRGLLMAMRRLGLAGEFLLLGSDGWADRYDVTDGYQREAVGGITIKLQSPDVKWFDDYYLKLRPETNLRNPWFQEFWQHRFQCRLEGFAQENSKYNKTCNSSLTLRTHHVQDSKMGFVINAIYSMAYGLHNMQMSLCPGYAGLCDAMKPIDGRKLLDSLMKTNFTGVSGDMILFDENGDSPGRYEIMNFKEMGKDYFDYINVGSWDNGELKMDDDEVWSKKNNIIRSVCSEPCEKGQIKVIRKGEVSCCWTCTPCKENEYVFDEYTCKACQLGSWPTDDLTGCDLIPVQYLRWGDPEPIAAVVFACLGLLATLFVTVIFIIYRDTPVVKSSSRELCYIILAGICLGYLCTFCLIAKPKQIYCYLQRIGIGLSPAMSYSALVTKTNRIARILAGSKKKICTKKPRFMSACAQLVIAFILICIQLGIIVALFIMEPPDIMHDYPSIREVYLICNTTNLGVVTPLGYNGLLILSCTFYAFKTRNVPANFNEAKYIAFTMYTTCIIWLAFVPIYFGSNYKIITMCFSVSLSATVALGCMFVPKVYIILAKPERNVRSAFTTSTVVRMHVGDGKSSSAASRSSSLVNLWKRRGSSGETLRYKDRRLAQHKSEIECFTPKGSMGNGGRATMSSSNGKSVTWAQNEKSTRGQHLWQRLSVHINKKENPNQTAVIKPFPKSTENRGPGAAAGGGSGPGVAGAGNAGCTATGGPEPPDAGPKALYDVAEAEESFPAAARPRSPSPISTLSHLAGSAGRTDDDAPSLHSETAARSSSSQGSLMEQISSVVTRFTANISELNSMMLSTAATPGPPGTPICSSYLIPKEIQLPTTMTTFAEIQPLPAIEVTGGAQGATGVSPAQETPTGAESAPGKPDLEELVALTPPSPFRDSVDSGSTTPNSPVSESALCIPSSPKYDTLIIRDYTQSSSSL

[7] = test system: EPSCNMDA/EPSCAMPA at SC-CA1 synapses; conditions: 10 μM
rats [8] = assay: Amphetamine-induced disruption of prepulse inhibition; assay type: in vivo; conditions: rat, 56.6 and 100 mg/kg, 30 min pretreatment
[9] = Rat pharmacokinetics, single intravenous administration; assay type: in vivo; conditions: i.v., 2.5 mg/kg
[10] = Brain distribution in vivo after oral administration; conditions: rat, 1.5 hr after single p.o. 3, 10, 30, 100 mg/kg
[11] = Rat pharmacokinetics, single oral administration; assay type: in vivo; conditions: p.o., 3 mg/kg
[12] = In vitro fraction unbound in rat brain; assay type: in vitro ADME
[13] = In vitro fraction unbound in rat plasma; assay type: in vitro ADME
rat mGlu5 [14] = target: T2, rat mGlu5 (Rattus norvegicus, UniProt P31424); assay: mGlu5-mediated ERK1/2 phosphorylation; assay type: cell-based
T2 sequence (P31424 21-1203): as above
Summary of the method: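 HEK293A cells stably expressing rat mGlu5 were used. Phosphorylated ERK1/2 was measured with an ALPHAScreen-based ERK Surefire assay, both with glutamate added and without added glutamate.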

rats [15] = assay: Contextual fear conditioning; assay type: in vivo; conditions: rat, 0.3 - 10 mg/kg, 30 min pretreatment prior to conditioning
Summary of the method: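 Male Sprague Dawley rats (275-300 g) were dosed orally in 20% β-cyclodextrin (3 ml/kg) 30 min before conditioning. In a chamber scented with 10% vanilla extract, they had 2 min habituation, then one 1 s, 0.5 mA shock-context pairing, and returned home after 45 sec. 24 hr later, freezing was scored blind over 2 min 45 sec in the same context without shock or drug.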

rats [16] = assay: Amphetamine-induced hyperlocomotion; assay type: in vivo, rat
[17] = test system: hippocampal Schaffer collateral-CA1 (SC-CA1) synapse; assay: DHPG-induced LTD, fEPSP recordings at hippocampal SC-CA1 synapse; set-up: species or system rat; conditions: for fEPSP slope, % of baseline: measured 55 min after washout
[18] = test system: NMDAR-fEPSP at SC-CA1 synapse; assay: NMDAR-mediated fEPSPs at the SC-CA1 synapse; set-up: species or system rat
[19] = Satellite PK for Fluoro-Jade studies, repeat oral dosing; assay type: in vivo; conditions: rat, 120 mg/kg p.o. once-daily for 4 days, 75% PEG 400 in water
Summary of the method: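 Non-fasted male Sprague Dawley rats received 120 mg/kg orally once daily for 4 days in aqueous PEG 400 vehicle. Serial blood samples were taken at 3, 7 and 24 hr post-dose on day 1 and day 4. Plasma concentrations were quantified by LC-MS/MS.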

rats [20] = assay: MK-801-induced hyperlocomotion; assay type: in vivo; conditions: rat, p.o.
Summary of the method: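 Male Sprague Dawley rats in an open-field photobeam chamber received vehicle or test compound (10-100 mg/kg, oral, 20% β-cyclodextrin, 3 ml/kg) at t = 30, then MK-801 (0.2 mg/kg s.c. in saline) at t = 60 min. Activity was recorded 60 min more as beam breaks per 5-min bin. AUC from 60 to 120 min gave total ambulations; percent reversal was normalised to vehicle + MK-801; n = 10-12.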

rats [21] = assay: Sleep-wake electroencephalography; assay type: in vivo; conditions: rat, p.o., 10 mg/kg
male Lister-hooded rats = assay: Delayed non-matching to position; assay type: in vivo; conditions: Lister-hooded rat, 10-60 mg/kg
Summary of the method: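 Male Lister-hooded rats (350-450 g), trained to stable accurate performance, received vehicle or test compound (10-60 mg/kg) 60 min before testing. Delays were 1, 10, 20 and 30 sec, with 15 trials each (60 total) and a 45 min maximum per session. Read-outs were proportion of correct responses per delay and trials initiated.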

rats [22] = assay: Novel object recognition; assay type: in vivo; conditions: rat, 1-10 mg/kg, 30 min prior to exposure; significant at 3 and 10 mg/kg
mGlu1,2,3,4,6,7,8 = assay: mGlu subtype selectivity screening; assay type: cell-based, rat; conditions: 10 μM; shift of agonist concentration response curve
Summary of the method: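 Selectivity across mGlu subtypes: mGlu1 was tested by calcium flux in HEK293 cells stably expressing rat mGlu1. mGlu2, 3, 4, 6, 7 and 8 were each tested by thallium flux through GIRK channels in HEK-293-GIRK cells expressing that subtype.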

rat mGlu5 [23] = target: T2, rat mGlu5; assay: Intracellular Ca2+ mobilization in HEK293A cells stably expressing rat mGlu5; assay type: cell-based; conditions: calcium mobilization
Summary of the method: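 Stably transfected HEK293A cells expressing rat mGlu5. Test compound added first (30 μM in representative traces), then EC20 and EC80 concentrations of glutamate added in sequence; intracellular calcium mobilization traces recorded.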

[24] = test system: hippocampal SC-CA1 synapse; assay: Theta burst stimulation-induced LTP at the SC-CA1 synapse; set-up: species or system rat; conditions: 1 μM VU0092273 for 20 min then threshold TBS, 35 min after stimulation
Summary of the method: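 Threshold LTP was induced with one theta-burst train: nine bursts of four pulses at 100 Hz, 230 ms interburst interval. fEPSP slope was quantified 35 min after TBS.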

[25] = operational model of allosterism, pERK1/2
[26] = rat, 3-100 mg/kg, 30 min pretreatment, amphetamine 1 mg/kg s.c.

SMILES: C[C@@H](NC(=O)c1ccc(C#Cc2cccc(F)c2)cn1)C(C)(C)O [VU0424465, reference compound]
FJC-positive neurons in the auditory cortex and adjacent cortical regions (rats [1]; rat, single dose 3 mg/kg i.p., 24 hr after dose): induced cell death
behavioral convulsions (Racine scale) (rats [2]; VU0424465 3 mg/kg): induced behavioral convulsions

SMILES: C[C@@H]1CC[C@H](c2noc(-c3ccc(F)cn3)n2)CN1C(=O)c1ccc(F)cc1 [5PAM523, reference compound]
effect on NMDA-evoked currents when added alone ([3]; voltage clamp): had no effect
effect on NMDAR currents in the presence of 3 μM DHPG ([3]; voltage clamp): potentiated
behavioral convulsions (Racine scale) (rats [2]; 5PAM523 56.6 mg/kg): induced behavioral convulsions

SMILES: O=C(c1ccc(F)cc1)N1CCc2nc(COc3ccccc3)oc2C1 [VU0409551]
turnover in rat hepatocytes [4]: moderate turnover
IC50 (α2A adrenergic receptors): 8.9 µM
activity at 66 other receptors and ion channels [5]: no activity
intrinsic agonist activity ([6]; cultured rat cortical astrocytes): no intrinsic agonist activity
maximum glutamate response ([6]; rat cortical astrocytes): 79.5%
effect on EPSCNMDA/EPSCAMPA ratio when applied alone [7]: had no effects
amphetamine-induced disruptions in PPI (rats [8]): reversed
clearance from plasma (CLp) [9]: 33 mL/min/kg
half-life (t1/2) [9]: 3.9 h
volume of distribution at steady-state (Vss) [9]: 9.6 L/kg
brain to plasma Kp [10]: 2.3
unbound brain to plasma Kp (Kp,uu) [10]: 1.3
area-under-the-curve from 0-last (AUC0-last) [11]: 2.9 µM·h
oral bioavailability (%F) [11]: 63%
brain to plasma partition coefficient (Kp) at unrestricted equilibrium ([fup]/[fubr]) ([12]; from in vitro fup and fubr): 1.8
fraction unbound in rat brain (fubr) ([12]; in vitro): 0.04
FJC staining (rats [1]; 360 mg/kg, once daily for 1 month, unpublished findings): can induce FJC staining
FJC staining (rats [1]; rat, 120 mg/kg p.o. daily for four consecutive days, 24 hr after last dose): did not induce
fraction unbound in rat plasma (fup) [13]: 0.07
pERK1/2 agonist activity (rat mGlu5 [14]; absence of added glutamate): increased pERK1/2 in the absence of added glutamate; also recorded: robust agonist activity
glutamate-induced phosphorylation of ERK1/2 (rat mGlu5 [14]; mGlu5-expressing cells): potentiated
agonist efficacy τB (rat mGlu5 [14]; [25]): 1.04
cooperativity β with glutamate (rat mGlu5 [14]; [25]): 1.43
acquisition of fear memory assessed 24 hr later (rats [15]): significantly enhanced
maximum reversal of amphetamine-induced hyperlocomotion (rats [16]; rat, 3-100 mg/kg): 78.1%
ED50, reversal of amphetamine-induced hyperlocomotion (rats [16]; [26]): 5.9 mg/kg
MED, reversal of amphetamine-induced hyperlocomotion (rats [16]; [26]): 3 mg/kg
EC50 (rats [16]; read-out: in vivo EC50 for reversal of AHL, terminal (1.5 hr) unbound brain concentration, individual animal concentration-efficacy data from all dose groups): 0.097 µM
Emax for reversal of AHL (rats [16]; unbound brain concentration-efficacy analysis): 82%
fEPSP slope, % of baseline ([17]; 10 μM VU0409551 plus 25 μM DHPG): 43.7% ± 4.6%
effect on fEPSP slope when applied alone ([17]; VU0409551 alone, transient, returned to baseline within 10 min of washout): slight depression in the fEPSP slope
effect on NMDAR-fEPSP slope [18]: had no effect
effect on 3 μM DHPG-induced depolarization or increase in NMDAR response ([3]; current clamp): did not potentiate
effect on NMDA-evoked responses when applied alone ([3]; current clamp): had no effect
effect on NMDA-evoked currents when added alone ([3]; voltage clamp): had no effect
effect on NMDAR currents in the presence of 3 μM DHPG ([3]; voltage clamp): had no effect
behavioral convulsions (rats [2]; repeated once-daily 450 mg/kg over 14 days, data not shown): did not induce behavioral convulsions
AUC0-last day 1 [19]: 96 µM·h
AUC0-last day 4 [19]: 95 µM·h
minimal effective dose (MED), reversal of MK-801-induced hyperlocomotion (rats [20]; 10-100 mg/kg, 30 min pretreatment, MK-801 0.2 mg/kg s.c.): 10 mg/kg
maximum reversal of MK-801-induced hyperlocomotion (rats [20]; highest dose 100 mg/kg): 49.7%
duration of decreased time asleep post-administration (rats [21]): 2 h
total number of trials initiated (male Lister-hooded rats; 60 min pretreatment): no change
proportion of correct responses at a 10 and 20 sec delay (male Lister-hooded rats; 60 min pretreatment (60 mg/kg)): increased
recognition memory in the novel object recognition task (rats [22]): dose-dependent increase
effect at the other mGlu receptor subtypes (mGlu1,2,3,4,6,7,8): no effect; also recorded: did not shift the agonist concentration response curve
intrinsic agonist activity (rat mGlu5 [23]): did not possess intrinsic agonist activity

SMILES: O=C(c1ccc(C#Cc2ccccc2)cc1)N1CCC(O)CC1 [VU0092273]
effect on fEPSP slope in response to threshold TBS [24]: significant potentiation

SMILES: Cc1nc(C#Cc2cccnc2)cs1 [MTEP, reference compound]
effect on reversal of AHL by VU0409551 (rats [16]; data not shown): blocked

effect on VU0409551 potentiation of glutamate-induced calcium mobilization ([6]; MPEP 10 μM): blocked
SMILES: Cc1cccc(C#Cc2ccccc2)n1 [MPEP, 2-methyl-6-(phenylethynyl)-pyridine, reference compound]

SMILES: N[C@H](C(=O)O)c1cc(O)cc(O)c1 [DHPG, reference compound]
fEPSP slope, % of baseline ([17]; 25 μM DHPG for 10 min): 78.9% ± 5.7%
fEPSP slope, % of baseline ([17]; 75 μM DHPG for 10 min): 54.9% ± 5.3%
effect of DHPG on inward currents evoked by NMDA ([3]; voltage clamp, DHPG at different concentrations): concentration-dependent increase in inward currents
